Source: PubChem BioAssay AID493238 (Broad Institute, 2011)
“And” between values parts separate entries of the source, which are not always exact repeats. Identical values can stand only once. The source made the active and inactive calls.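 Rule for the calls: active = VEGF mRNA rise whose fitted curve reaches 40% activation within the highest concentration tested on that sample; inactive = the rest, including effects opposite to expected.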

Test system: U2OS VEGF mRNA induction, RT-PCR
Experiment: activators raising VEGF transcript levels – cell-based, U2OS, RT-PCR, dry powder, set 2, orthogonal assay for HIF pathway activator project, dose response (AID 493238)
Details: not given
Method in brief: (§1)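 Assay system: human U2OS osteosarcoma cells, endogenous VEGF-A mRNA; Quantity: 2,000 U2OS cells per well; Times: 24 h pre-growth at 37 °C, 24 h compound treatment; Detection: duplex TaqMan RT-qPCR (FAM VEGF-A, VIC beta-actin), 40 cycles, post-lysis; Doses: duplicate dose-response pinning.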

Row | SMILES | AC40
1 | c1ccc(-c2nnc(-c3ccccn3)nc2NCCN2CCOCC2)cc1 | 8.15 µM
2 | c1ccc(-c2nnc(-c3ccccn3)nc2Nc2nc3ccccc3s2)cc1 | 0.51 µM
3 | COc1ccccc1N1CCN(Cc2ccc(O)c3ncccc23)CC1 | 0.519 µM
4 | CC(C)(C)CCNC(=O)c1cc(-c2ccccc2)on1 | > 38 µM (inactive)
5 | O=C(NCC1CC1)c1cc(-c2ccccc2)on1 | 17.2 µM
6 | c1ccc(-c2nnc(-c3ccccn3)nc2N2CCC(c3ccccc3)C2)cc1 (configuration not stated) | 1.52 µM
7 | c1ccc(-c2nnc(-c3ccccn3)nc2Nc2cnc3ccccc3n2)cc1 | 1.1 µM
8 | c1ccc(-c2nnc(-c3ccccn3)nc2N2CCC(N3CCOCC3)CC2)cc1 | 6.52 µM
9 | CCCCNC(=O)c1cc(-c2ccccc2)on1 | 14.6 µM
10 | c1ccc(CNc2nc(-c3ccccn3)nnc2-c2ccccc2)cc1 | 1.6 µM
11 | c1ccc(-c2csc(Nc3nc(-c4ccccn4)nnc3-c3ccccc3)n2)cc1 | 0.597 µM
12 | c1ccc(-c2nnc(-c3ccccn3)nc2NCC2CCCCC2)cc1 | 1.3 µM
13 | Cc1ccc(Nc2nc(-c3ccccn3)nnc2-c2ccccc2)cn1 | 6.12 µM
14 | CC(C)(C)c1ccc(CNc2nc(-c3ccccn3)nnc2-c2ccccc2)cc1 | 0.397 µM
15 | CN(C)c1nc(-c2ccccn2)nnc1-c1ccccc1 | 8.23 µM
16 | O=C(c1cc(-c2ccccc2)on1)N1CCN(c2ccncc2)CC1 | > 38 µM (inactive)
17 | c1ccc(-c2nnc(-c3ccccn3)nc2NCc2cccnc2)cc1 | 2.84 µM
18 | C[C@@H](Nc1nc(-c2ccccn2)nnc1-c1ccccc1)C1CCCCC1 | 0.571 µM
19 | CC(Nc1nc(-c2ccccn2)nnc1-c1ccccc1)c1ccccc1 (configuration not stated) | 1.37 µM
20 | Cc1cccc(Nc2nc(-c3ccccn3)nnc2-c2ccccc2)n1 | 2.98 µM
21 | c1ccc(-c2nnc(Nc3nc(-c4ccccn4)nnc3-c3ccccc3)s2)cc1 | 1.3 µM
22 | O=C(NCCCn1ccnc1)c1cc(-c2ccccc2)on1 | 10.7 µM

Row | SMILES | AC40
23 | COc1ccc(CNc2nc(-c3ccccn3)nnc2-c2ccccc2)cc1 | 1.92 µM
24 | O=C(Nc1ncc2ccccc2n1)c1cc(-c2ccccc2)on1 | 36.2 µM
25 | c1ccc(-c2nnc(-c3ccccn3)nc2N2CCN(c3ccncc3)CC2)cc1 | 2.12 µM
26 | c1ccc(-c2nnc(-c3ccccn3)nc2NCCCN2CCOCC2)cc1 | 6.5 µM
27 | C=CCNc1nc(-c2ccccn2)nnc1-c1ccccc1 | 4.47 µM
28 | Cn1c(-c2ccccc2)cnc1Nc1nc(-c2ccccn2)nnc1-c1ccccc1 | 3.33 µM
29 | Oc1ccc(CNC2Cc3ccccc3C2)c2cccnc12 | 10.7 µM
30 | c1ccc(-c2nnc(-c3ccccn3)nc2NCC2CC2)cc1 | 2.4 µM
31 | c1ccc(-c2nnc(-c3ccccn3)nc2NCc2ccccn2)cc1 | 4.53 µM
32 | C[C@@H](Nc1nc(-c2ccccn2)nnc1-c1ccccc1)c1ccccc1 | 2.22 µM
33 | Cc1ccc(CNc2nc(-c3ccccn3)nnc2-c2ccccc2)cc1C | 0.772 µM
34 | c1ccc(-c2ccc(CNc3nc(-c4ccccn4)nnc3-c3ccccc3)cc2)cc1 | 0.303 µM
35 | O=C(Nc1cn2ccccc2n1)c1cc(-c2ccccc2)on1 | 18.6 µM
36 | CN1CCN(c2nc(-c3ccccn3)nnc2-c2ccccc2)CC1 | 5.95 µM
37 | CC(C)(C)CCNc1nc(-c2ccccn2)nnc1-c1ccccc1 | 0.768 µM and 0.974 µM
38 | O=C(NCCN1CCOCC1)c1cc(-c2ccccc2)on1 | 28.8 µM
39 | c1ccc(-c2nnc(-c3ccccn3)nc2N2CCC(C3CCCCC3)C2)cc1 (configuration not stated) | 0.843 µM
40 | Cn1c(-c2ccccc2)cnc1NC(=O)c1cc(-c2ccccc2)on1 | 35.2 µM
41 | c1ccc(-c2cccc(CNc3nc(-c4ccccn4)nnc3-c3ccccc3)c2)cc1 | 0.601 µM
42 | c1ccc(-c2nnc(-c3ccccn3)nc2NCC2CCOCC2)cc1 | 7.58 µM
43 | O=C(NCCCO)c1cc(-c2ccccc2)on1 | 11.5 µM
44 | c1ccc(-c2nnc(-c3ccccn3)nc2NCCc2ccccn2)cc1 | 5.54 µM

Row | SMILES | AC40
45 | Oc1ccc(CNC2CCc3ccccc32)c2cccnc12 (configuration not stated) | 35.1 µM
46 | Oc1ccc(CN2CCC(Cc3ccccc3)CC2)c2cccnc12 | 6.76 µM
47 | C[C@H](Nc1nc(-c2ccccn2)nnc1-c1ccccc1)C1CCCCC1 | 1.39 µM
48 | CC(C)(C)OC(=O)N1CCN(Cc2ccc(O)c3ncccc23)CC1 | 10.2 µM
49 | O=C(NCCCN1CCOCC1)c1cc(-c2ccccc2)on1 | 23 µM
50 | OCC1CCN(Cc2ccc(O)c3ncccc23)CC1 | 3.56 µM
51 | Cc1ccccc1CNc1nc(-c2ccccn2)nnc1-c1ccccc1 | 1.02 µM
52 | O=C(NCCCCO)c1cc(-c2ccccc2)on1 | 5.01 µM
53 | c1ccc(-c2cnc(Nc3nc(-c4ccccn4)nnc3-c3ccccc3)s2)cc1 | 0.4 µM
54 | OCC1CCN(c2nc(-c3ccccn3)nnc2-c2ccccc2)CC1 | 10.5 µM
55 | Cc1cccc(CNc2nc(-c3ccccn3)nnc2-c2ccccc2)c1 | 1.45 µM
56 | O=C(NC1CCc2ccccc2C1)c1cc(-c2ccccc2)on1 (configuration not stated) | > 38 µM (inactive)
57 | c1ccc(CCNc2nc(-c3ccccn3)nnc2-c2ccccc2)cc1 | 4.92 µM
58 | Cc1ccc(CNc2nc(-c3ccccn3)nnc2-c2ccccc2)cc1 | 0.892 µM
59 | N#CC1(c2ccccc2)CCN(Cc2ccc(O)c3ncccc23)CC1 | 28.3 µM
60 | Clc1cccc(CNc2nc(-c3ccccn3)nnc2-c2ccccc2)c1 | 0.87 µM
61 | COc1cccc(CNc2nc(-c3ccccn3)nnc2-c2ccccc2)c1 | 1.78 µM
62 | Oc1ccc(CN2CCc3ccccc3C2)c2cccnc12 | 5.31 µM and 5.35 µM
63 | CC1CN(Cc2ccc(O)c3ncccc23)CC(C)O1 (configuration not stated) | 9.15 µM
64 | OCCCNc1nc(-c2ccccn2)nnc1-c1ccccc1 | 8.34 µM
65 | Oc1ccc(CN2CCC3CCCCC3C2)c2cccnc12 (configuration not stated) | 3.2 µM

Test system: not listed separately
Experiment: as above
Details: U2OS VEGF mRNA induction, RT-PCR; at 38 µM (top of the series)
Method in brief: as §1

Row | SMILES | activation
66 | Cn1c(NC(=O)c2cc(-c3ccccc3)on2)nc2ccccc21 | -9.2% (inactive)
67 | O=C(c1cc(-c2ccccc2)on1)N1CCC(N2CCCC2)CC1 | 13.9% (inactive)
68 | O=C(Nc1ccc2ccccc2n1)c1cc(-c2ccccc2)on1 | 4.54% (inactive)
69 | Cc1cccc(CNC(=O)c2cc(-c3ccccc3)on2)c1 | 8.64% (inactive)
70 | O=C(c1cc(-c2ccccc2)on1)N1CCC(CO)CC1 | 9.68% (inactive)
71 | Cc1cccc(NC(=O)c2cc(-c3ccccc3)on2)n1 | 16.6% (inactive)
72 | O=C(c1cc(-c2ccccc2)on1)N1CCC(N2CCOCC2)CC1 | 2.34% (inactive)
73 | O=C(NCCN1CCCCC1)c1cc(-c2ccccc2)on1 | -5.63% (inactive)
74 | Cc1ccc(CNC(=O)c2cc(-c3ccccc3)on2)cc1 | 8.66% (inactive)
75 | O=C(Nc1nc2ccccc2s1)c1cc(-c2ccccc2)on1 | 18.7% (inactive)
76 | Cc1ccc(NC(=O)c2cc(-c3ccccc3)on2)cn1 | 4.7% (inactive)
77 | O=C(NCC1CCCCC1)c1cc(-c2ccccc2)on1 | -2.71% (inactive)
78 | O=C(Nc1cnc2ccccc2c1)c1cc(-c2ccccc2)on1 | -1.59% (inactive)
79 | O=C(NCc1ccccc1)c1cc(-c2ccccc2)on1 | -10.1% (inactive)
80 | CN(C)CCNC(=O)c1cc(-c2ccccc2)on1 | 5.67% (inactive)
81 | O=C(Nc1nc(-c2ccccc2)cs1)c1cc(-c2ccccc2)on1 | -5.33% (inactive)
82 | CN1CCN(C(=O)c2cc(-c3ccccc3)on2)CC1 | 5.56% (inactive)
83 | O=C(Nc1ncc(-c2ccccc2)o1)c1cc(-c2ccccc2)on1 | -1.45% (inactive)
84 | Cc1ccccc1CNC(=O)c1cc(-c2ccccc2)on1 | 35.3% (inactive)
85 | O=C(Nc1nnc(-c2ccccc2)s1)c1cc(-c2ccccc2)on1 | -3.69% (inactive)
86 | O=C(c1cc(-c2ccccc2)on1)N1CCc2cccnc21 | 5.33% (inactive)
87 | O=C(NC1Cc2ccccc2C1)c1cc(-c2ccccc2)on1 | 2.5% (inactive)
